Data from ChEMBL document CHEMBL1944504, “Toward the definition of stereochemical requirements for MT2-selective antagonists and partial agonists by studying 4-phenyl-2-propionamidotetralin derivatives” (J Med Chem, 2011).

What was measured:
[1] = Displacement of 2-[125I]iodomelatonin from human MT2 receptor expressed in […] NIH3T3 cells after 90 mins; assay type: cell-based
In short: (§1)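 Competition binding on membranes from NIH3T3 cells expressing the cloned human receptor (5−10 μg protein per tube). Incubation with 100 pM 2-[¹²⁵I]iodomelatonin for 90 min at 37 °C in 50 mM Tris-HCl, pH 7.4. Melatonin was tested at 10⁻¹⁰−10⁻⁶ M; nonspecific binding was defined with 10 μM melatonin. IC₅₀ came from nonlinear fitting and was converted to pKi by Cheng−Prusoff; values are means of ≥3 independent duplicate determinations.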

[2] = Antagonist activity at human MT1 receptor expressed in […] NIH3T3 cells after 30 mins by [35S]GTPgammaS binding assay relative to melatonin; assay type: functional
[3] = Antagonist activity at human MT2 receptor expressed in […] NIH3T3 cells after 30 mins by [35S]GTPgammaS binding assay relative to melatonin; assay type: functional
[4] = Displacement of 2-[125I]iodomelatonin from human MT1 receptor expressed in […] NIH3T3 cells after 90 mins; assay type: cell-based; in short: as §1
[5] = Partial agonist activity at human MT2 receptor expressed in […] NIH3T3 cells after 30 mins by [35S]GTPgammaS binding assay relative to melatonin; assay type: functional
[6] = Partial agonist activity at human MT1 receptor expressed in […] NIH3T3 cells after 30 mins by [35S]GTPgammaS binding assay relative to melatonin; assay type: functional

Structure (SMILES) | pKi [1] | Intrinsic activity [2] | Intrinsic activity [3] | pKi [4] | Intrinsic activity [5] | Intrinsic activity [6]
CCC(=O)N[C@@H]1Cc2ccccc2[C@@H](c2ccccc2)C1 | 6.1 | -0.23 | -0.14 | 5.67 |  | 
CCC(=O)N[C@@H]1Cc2ccccc2[C@H](c2ccccc2)C1 | 9.26 | 0.15 |  | 7.02 | 0.45 | 
CCC(=O)N[C@H]1Cc2ccccc2[C@H](c2ccccc2)C1 | 8.02 |  |  | 6.89 | 0.48 | 0.33
CCC(=O)N[C@H]1Cc2ccccc2[C@@H](c2ccccc2)C1 | 7.01 | 0.06 | 0.11 | 6.59 |  | 
CCC(=O)N[C@@H]1Cc2c(OC)cccc2[C@H](c2ccccc2)C1 (racemic) | 10.22 | 0.2 |  | 7.83 | 0.44 | 
CCC(=O)N[C@H]1Cc2c(OC)cccc2[C@H](c2ccccc2)C1 (racemic) | 9.71 | 0.02 | 0.21 | 7.04 |  | 
CCC(=O)N[C@@H]1Cc2c(Br)cccc2[C@H](c2ccccc2)C1 (racemic) | 10.85 |  |  | 7.99 | 0.65 | 0.49
CCC(=O)N[C@@H]1Cc2ccccc2[C@H](c2ccccc2)C1 (racemic) | 9.16 | 0.23 |  | 7.12 | 0.46 | 
CCC(=O)N[C@H]1Cc2ccccc2[C@H](c2ccccc2)C1 (racemic) | 8.06 |  |  | 6.65 | 0.4 | 0.41
CCC(=O)NC1=Cc2ccccc2C(c2ccccc2)C1 (racemic) | 7.43 | 0.14 |  | 7.3 | 0.59 | 
CCC(=O)NC1=Cc2c(OC)cccc2C(c2ccccc2)C1 (racemic) | 7.11 |  |  | 6.74 | 0.49 | 0.32
CCC(=O)NCC1=Cc2ccccc2C(c2ccccc2)C1 (racemic) | 8.46 | 0.01 | 0.02 | 7.69 |  | 
